{"data": "Measured values gathered from unrelated publications", "PTGS2": "Prostaglandin G/H synthase 2 (PTGS2, Homo sapiens, UniProt P35354)", "CREBBP bromodomain": "CREB-binding protein, bromodomain (CREBBP, Homo sapiens, UniProt Q92793)", "DYRK3": "Dual specificity tyrosine-phosphorylation-regulated kinase 3 (DYRK3, Homo sapiens, UniProt O43781)", "DYRK1B": "Dual specificity tyrosine-phosphorylation-regulated kinase 1B (DYRK1B, Homo sapiens, UniProt Q9Y463)", "BRWD1 BD2": "Bromodomain and WD repeat-containing protein 1, BD2 (BRWD1, Homo sapiens, UniProt Q9NSI6)", "note": "Each line is one published result; the experiments were not run side by side."}
{"Compound": "C=C[C@@]1(C)C=C2CC[C@@H]3[C@](C)(CCC[C@@]3(C)C(=O)O)[C@H]2CC1", "target": "PTGS2", "assay": "enzyme activity, inhibitor", "conditions": "15.63 µg/mL", "quantity": "inhibition", "value": "85.3%"}
{"Compound": "Cn1cc(C(=O)Nc2cccc(C(=O)O)c2)ccc1=O", "target": "CREBBP bromodomain", "assay": "thermal stability, DSF", "conditions": "100 µM", "quantity": "ΔTm", "value": "1.9 °C"}
{"Compound": "O=c1cc(-c2ccc(O)cc2)oc2cc(O)cc(O)c12", "target": "PTGS2", "assay": "enzyme activity, inhibitor", "conditions": "31.25 µg/mL", "quantity": "inhibition", "value": "100%"}
{"Compound": "COc1cccc(Nc2nc3cc(C(=O)O)ccc3c3cnccc23)c1", "target": "DYRK3", "assay": "enzyme activity, inhibitor, radiometric", "conditions": "1 µM", "quantity": "remaining activity", "value": "2%"}
{"Compound": "C[S+]([O-])c1ccc(-c2nc(-c3ccncc3)c(-c3ccc(F)cc3)[nH]2)cc1 (stereo not drawn)", "target": "Transcription intermediary factor 1-beta (TRIM28, Homo sapiens, UniProt Q13263)", "assay": "thermal stability, DSF", "conditions": "10 µM", "quantity": "ΔTm", "value": "1.43 °C"}
{"Compound": "CCN1CCN(Cc2ccc(NC(=O)c3ccc(C)c(Oc4ccnc5[nH]ccc45)c3)cc2C(F)(F)F)CC1", "target": "Microtubule-associated serine/threonine-protein kinase 3 (MAST3, Homo sapiens, UniProt O60307)", "assay": "target engagement in cells, inhibitor, chemoproteomics", "system": "Huh-7", "conditions": "1 µM", "quantity": "inhibition", "value": "-11.3%"}
{"Compound": "O=C(O)c1ccc2c(c1)nc(NCCc1cccc(F)c1)c1ccncc12", "target": "DYRK1B", "assay": "enzyme activity, inhibitor, radiometric", "conditions": "1 µM", "quantity": "remaining activity", "value": "106%"}
{"Compound": "Nc1ncnc2occ(-c3ccc(NC(=O)Nc4cc(C(F)(F)F)ccc4F)cc3)c12", "target": "Mitogen-activated protein kinase kinase kinase 15 (MAP3K15, Homo sapiens, UniProt Q6ZN16)", "assay": "cell-free assay, inhibitor", "conditions": "20 µM", "quantity": "remaining signal", "value": "39%"}
{"Compound": "CN(C)C1CCN(CC#Cc2nn(C3CCCC3)c3nc(NCc4ccccc4)ncc23)C1 (stereo not drawn)", "target": "Serine/threonine-protein kinase PAK 1 (PAK1, Homo sapiens, UniProt Q13153)", "assay": "enzyme activity, inhibitor, FRET", "conditions": "0.1 µM", "quantity": "inhibition", "value": "2%"}
{"Compound": "N#Cc1cccc(Nc2nc3cc(C(=O)O)ccc3c3cncnc23)c1", "target": "DYRK1B", "assay": "enzyme activity, inhibitor, radiometric", "conditions": "1 µM", "quantity": "remaining activity", "value": "87%"}
{"Compound": "Cc1cnc(Nc2ccc(OCCN3CCCC3)cc2)nc1Nc1cccc(S(=O)(=O)NC(C)(C)C)c1", "target": "Bromodomain testis-specific protein, BD2 (BRDT, Homo sapiens, UniProt Q58F21)", "assay": "thermal stability, DSF", "conditions": "10 µM", "quantity": "ΔTm", "value": "2.69 °C"}
{"Compound": "COc1ccc(-c2cc(=O)c3c(O)cc(O[C@@H]4O[C@H](CO)[C@@H](O)[C@H](O)[C@H]4O)cc3o2)cc1O", "target": "PTGS2", "assay": "enzyme activity, inhibitor", "conditions": "0.98 µg/mL", "quantity": "inhibition", "value": "72.2%"}
{"Compound": "O=C(O)c1ccc2c(c1)nc(Nc1ccc3ccccc3c1)c1ccncc12", "target": "DYRK3", "assay": "enzyme activity, inhibitor, radiometric", "conditions": "1 µM", "quantity": "remaining activity", "value": "4%"}
{"Compound": "Oc1ccc(-c2nc(-c3ccncc3)c(-c3ccc(F)cc3)[nH]2)cc1", "target": "BRWD1 BD2", "assay": "thermal stability, DSF", "conditions": "10 µM", "quantity": "ΔTm", "value": "-0.73 °C"}
{"Compound": "O=C(O)c1ccc2c(c1)nc(Nc1ccccc1)c1ccncc12", "target": "DYRK1B", "assay": "enzyme activity, inhibitor, radiometric", "conditions": "1 µM", "quantity": "remaining activity", "value": "73%"}
{"Compound": "CC(CCC(=O)NCC(=O)O)C1CCC2C3CCC4CC(O)CCC4(C)C3CC(O)C12C (stereo not drawn)", "target": "Serine hydroxymethyltransferase, mitochondrial (SHMT2, Homo sapiens, UniProt P34897)", "assay": "thermal stability", "conditions": "50 µM", "quantity": "ΔTm", "value": "12.3 °C"}
{"Compound": "N#Cc1cccc(Nc2nc3cc(C(=O)O)ccc3c3cnccc23)c1", "target": "DYRK1B", "assay": "enzyme activity, inhibitor, radiometric", "conditions": "1 µM", "quantity": "remaining activity", "value": "10%"}
{"Compound": "O=C(O)c1ccc(O)cc1", "target": "PTGS2", "assay": "enzyme activity, inhibitor", "conditions": "1.95 µg/mL", "quantity": "inhibition", "value": "41.7%"}
{"Compound": "O=C(O)c1ccc2c(c1)nc(Nc1ccc(Cl)cc1)c1ncncc12", "target": "DYRK3", "assay": "enzyme activity, inhibitor, radiometric", "conditions": "1 µM", "quantity": "remaining activity", "value": "9%"}
{"Compound": "O=C(NCCCNc1nc(Nc2cccc(CN3CCOCC3)c2)ncc1C1CC1)C1CCC1", "target": "Inhibitor of nuclear factor kappa-B kinase subunit epsilon (IKBKE, Homo sapiens, UniProt Q14164)", "assay": "enzyme activity, inhibitor, radiometric", "conditions": "1 µM", "quantity": "remaining activity", "value": "4%"}
{"Compound": "NS(=O)(=O)c1ccc(Nc2nc(-c3ccc(F)cc3)c3ccccc3n2)cc1", "target": "BRWD1 BD2", "assay": "binding, competition with immobilised ligand", "conditions": "1 µM", "quantity": "remaining binding", "value": "88%"}
{"Compound": "O=C(O)c1ccc2c(c1)nc(NCCc1ccccc1)c1ncncc12", "target": "DYRK1B", "assay": "enzyme activity, inhibitor, radiometric", "conditions": "1 µM", "quantity": "remaining activity", "value": "123%"}
{"Compound": "NS(=O)(=O)c1ccc(CNc2nc(Nc3cccc(NC(=O)N4CCCC4)c3)ncc2Br)cc1", "target": "NUAK family SNF1-like kinase 1 (NUAK1, Homo sapiens, UniProt O60285)", "assay": "enzyme activity, inhibitor, radiometric", "conditions": "1 µM", "quantity": "remaining activity", "value": "11%"}
{"Compound": "CCOc1ccc2cc(-c3nn(CC4CCN(C)CC4)c4ncnc(N)c34)ccc2c1", "target": "Calmodulin-domain protein kinase 1 (CDPK1, Toxoplasma gondii, UniProt Q9BJF5)", "assay": "thermal stability, DSF", "conditions": "20 µM", "quantity": "ΔTm", "value": "12.3 °C"}
{"Compound": "COC(=O)c1ccc(O)cc1", "target": "PTGS2", "assay": "enzyme activity, inhibitor", "conditions": "0.98 µg/mL", "quantity": "inhibition", "value": "0%"}
{"Compound": "Cc1cc2c(NC(=O)c3cccc(C(=O)O)c3)cccc2nn1", "target": "CREBBP bromodomain", "assay": "thermal stability, DSF", "conditions": "100 µM", "quantity": "ΔTm", "value": "4 °C"}
{"Compound": "Cc1cc2c(cc1N1C(=O)c3cccc4c(Cl)ccc(c34)C1=O)n(C)c(=O)n2C", "target": "BRWD1 BD2", "assay": "thermal stability, DSF", "conditions": "10 µM", "quantity": "ΔTm", "value": "-1.4 °C"}
